PubChem BioAssay
The source made the active and inactive calls.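 The calls were made as follows, unless noted: active = viability at or below 10% of carrier control in both of two separate runs; inconclusive = viability at or below 10% in only one of the two runs; inactive = the rest.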

Key:
[1] = Her2 expression decrease, cell viability multiplex – SKBR3 breast tumor cells, AlphaScreen, ATP viability, primary screen (AID 461;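 active = Her2 level under about 52% in both replicate screens, with viability over 70% of control, limit read from the data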;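 as to Her2 level: lower value means less Her2 protein in the cells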;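 as to viability: percent of carrier control wells set as 100% viability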); settings: SKBR3 Her2 protein level, 18-24 h, measured here: SKBR3 viability, ATP luminescence, at 10 µM
[2] = target: Receptor tyrosine-protein kinase erbB-2 (Homo sapiens) (UniProt P04626); test: as above; settings: 18-24 h, at 10 µM, stronger effect = lower value
Chain of Receptor tyrosine-protein kinase erbB-2 (Homo sapiens) (P04626 whole entry, looked up): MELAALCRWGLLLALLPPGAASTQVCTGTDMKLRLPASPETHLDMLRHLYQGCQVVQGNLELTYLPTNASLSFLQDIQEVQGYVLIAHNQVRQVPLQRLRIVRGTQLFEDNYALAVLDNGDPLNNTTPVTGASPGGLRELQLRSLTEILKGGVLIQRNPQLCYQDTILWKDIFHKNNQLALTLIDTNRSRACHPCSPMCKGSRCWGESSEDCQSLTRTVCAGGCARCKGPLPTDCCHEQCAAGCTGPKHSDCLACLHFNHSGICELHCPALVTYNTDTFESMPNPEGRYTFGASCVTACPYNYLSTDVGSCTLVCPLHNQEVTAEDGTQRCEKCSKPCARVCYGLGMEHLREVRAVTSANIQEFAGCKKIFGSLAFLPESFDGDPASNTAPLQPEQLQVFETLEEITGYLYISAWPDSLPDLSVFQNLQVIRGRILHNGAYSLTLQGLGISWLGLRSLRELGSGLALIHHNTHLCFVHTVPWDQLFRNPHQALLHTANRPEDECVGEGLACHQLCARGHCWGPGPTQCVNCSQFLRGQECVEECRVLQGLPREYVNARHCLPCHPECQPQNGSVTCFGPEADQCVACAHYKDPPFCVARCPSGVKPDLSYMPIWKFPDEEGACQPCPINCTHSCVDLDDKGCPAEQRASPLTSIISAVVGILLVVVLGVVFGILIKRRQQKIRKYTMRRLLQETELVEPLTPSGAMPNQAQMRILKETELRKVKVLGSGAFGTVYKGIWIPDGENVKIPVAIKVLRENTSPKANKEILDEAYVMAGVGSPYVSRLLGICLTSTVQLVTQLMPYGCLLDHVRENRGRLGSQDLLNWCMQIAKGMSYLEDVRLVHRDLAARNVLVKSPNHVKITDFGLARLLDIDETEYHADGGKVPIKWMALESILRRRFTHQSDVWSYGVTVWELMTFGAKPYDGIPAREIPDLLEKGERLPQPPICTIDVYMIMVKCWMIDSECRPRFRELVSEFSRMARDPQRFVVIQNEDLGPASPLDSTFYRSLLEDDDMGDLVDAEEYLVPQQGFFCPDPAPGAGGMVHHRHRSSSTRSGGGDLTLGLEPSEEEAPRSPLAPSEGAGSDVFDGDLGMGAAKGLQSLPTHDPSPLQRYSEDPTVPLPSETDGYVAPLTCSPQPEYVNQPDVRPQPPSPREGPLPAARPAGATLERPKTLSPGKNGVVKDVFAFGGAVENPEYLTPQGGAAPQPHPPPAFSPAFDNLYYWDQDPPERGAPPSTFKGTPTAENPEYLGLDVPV

[3] = reduced viability of SK-BR-3 breast cancer cells – cell-based, 24 h, human, pilot screen (AID 572); settings: SK-BR-3 viability, CellTiter-Glo luminescence, at 10 µM, stronger effect = lower value;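 also: compound exposure lasted between 18 and 24 h rather than exactly 24 h; 100% = carrier-treated control wells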
[4] = HUVEC growth inhibition – cell-based, human, primary screen (AID 575;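 active = viability at or below 30% in both replicate assays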;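 also: 100% = median of untreated cell wells with 0.1% DMSO on each plate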); settings: HUVEC proliferation, CellTiter-Glo luminescence, 72 h; at 10 µM; stronger effect = lower value
How it was run: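 Test system: primary human umbilical vein endothelial cells. Quantity: 1250 cells/well. Compound: single 10 µM dose, 0.1% DMSO, from 5x medium stock. Timing: 72 h treatment at 37 °C. Detection: ATP-based CellTiter-Glo luminescent read. Benchmarks: vehicle and MePR control wells. Format: 384-well plates coated with collagen.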

[5] = H69AR cell proliferation blockers – human, duplicate replicates, primary screen (AID 580;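 active = viability at or under a set limit in both replicates, limit being median viability minus 3 SD, cut at about 48% in these data, passing the limit was not always enough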;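 also: 100% = mean luminescence of untreated wells and 0% = no signal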); settings: H69AR lung tumor cells viability, ATP luminescence, 72 h; at 10 µM; stronger effect = lower value
[6] = MRP1 drug-resistance reversers in H69AR cells – cell-based, doxorubicin co-treatment, pilot screen (AID 601;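 active = viability loss from added drug above about 55%, and viability with drug at most 40%, in both replicates, limit read from the data, passing the limit was not always enough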); settings: CellTiter-Glo, 72 h, at 10 µM; for differential viability (reversal): stronger effect = higher value
[7] = yeast transport mutant growth inhibition pilot in 384-well plates, post-Golgi transport modulator project (AID 636; in the data active = inhibition above about 31%); settings: absorbance 615 nm, about 18 h, stronger effect = higher value
[8] = growth suppression of yeast trafficking mutant, preliminary HTS, modulators of trafficking downstream of Golgi apparatus project, 1536-format plate, OD 615 nm (AID 637; in the data active = inhibition above about 30%); settings: yeast transport mutant growth, absorbance 615 nm, 18 h; stronger effect = higher value
[9] = H69AR cells + 2 uM doxorubicin, measured here: viability with 2 uM doxorubicin, stronger effect = lower value
[10] = H69AR cells, compound alone cytotoxicity

SMILES | viability [1] | Her2 level [2] | viability [3] | viability [4] | viability [5] | differential viability (reversal) ([6]; H69AR cells + 2 uM doxorubicin) | viability [6, 9] | viability [6, 10] | inhibition [7] | inhibition [8]
O=C(NCc1ccco1)c1cc2n(n1)C(C(F)(F)F)CC(c1ccc(F)cc1)N2 (stereo not given) | 120% | 106% (inactive) | 120% (inactive) | 67.1% (inactive) | 86.8% (inactive) | 3.92% (inactive) | 82.9% | 86.8% | -4.8% (inactive) | -4.68% (inactive)
CCOP(=O)(c1ccc(N(C)C)cc1)C(O)c1cc(OC)c(OC)c(OC)c1 (stereo not given) | 76.5% | 80% (inactive) | 76.5% (inactive) | 80.6% (inactive) | 87.4% (inactive) | -0.05% (inactive) | 87.4% | 87.4% | -3.68% (inactive) | -2.38% (inactive)
CS(=O)(=O)N1CCN(CC2CC3C=CC2C3)CC1 (stereo not given) | 110% | 98% (inactive) | 110% (inactive) | 111% (inactive) | 101% (inactive) | 9.65% (inactive) | 91.1% | 101% | -6.35% (inactive) | 3.17% (inactive)
COc1ccc(N2CCN(c3nc4c(c(=O)[nH]c(=O)n4C)n3CCCc3ccccc3)CC2)cc1 | 120% | 102% (inactive) | 120% (inactive) | 94% (inactive) | 84.9% (inactive) | -2.09% (inactive) | 87% | 84.9% | -6.8% (inactive) | 0.48% (inactive)
Cc1noc(C)c1S(=O)(=O)Nc1c(C)n(C)n(-c2ccccc2)c1=O | 108% | 99% (inactive) | 108% (inactive) | 104% (inactive) | 98.4% (inactive) | 8.05% (inactive) | 90.3% | 98.4% | -5.13% (inactive) | -1.11% (inactive)
COc1cccc(C(=O)Nc2ccc(N(C)C)cc2)c1OC | 97% | 78.5% (inactive) | 97% (inactive) | 90% (inactive) | 90.9% (inactive) | 10.3% (inactive) | 80.5% | 90.9% | -3.68% (inactive) | -1.27% (inactive)
CC(C)CC(c1nnnn1C1CCCC1)N1CCN(c2ccccc2F)CC1 (stereo not given) | 92.5% | 94% (inactive) | 92.5% (inactive) | 103% (inactive) | 84.2% (inactive) | -7.72% (inactive) | 91.9% | 84.2% | -6.32% (inactive) | 10.7% (inactive)
COc1ccccc1-n1c(-c2cccnc2)n[nH]c1=S | 88% | 109% (inactive) | 88% (inactive) | 110% (inactive) | 109% (inactive) | 6.74% (inactive) | 102% | 109% | -0.4% (inactive) | -2.95% (inactive)
CCn1ncc(Cl)c1C(=O)Nc1ccncc1 | 114% | 94.5% (inactive) | 114% (inactive) | 97.5% (inactive) | 98.6% (inactive) | 14.8% (inactive) | 83.7% | 98.6% | -4.4% (inactive) | -1.97% (inactive)
O=C(c1ccc(Cl)cc1)N(Cc1cccs1)C1CCS(=O)(=O)C1 (stereo not given) | 100% | 138% (inactive) | 100% (inactive) | 117% (inactive) | 89.2% (inactive) | -8.41% (inactive) | 97.6% | 89.2% | -3.29% (inactive) | 7.7% (inactive)
O=C(O)CN1C(=O)C2(OCCCO2)c2ccccc21 | 86.5% | 102% (inactive) | 86.5% (inactive) | 101% (inactive) | 85.1% (inactive) | -0.23% (inactive) | 85.4% | 85.1% | -0.91% (inactive) | 0.49% (inactive)
CCCCOC(=O)n1c(SCC(=O)N(CC)CC)nc2ccccc21 | 86% | 97.5% (inactive) | 86% (inactive) | 81.8% (inactive) | 91.4% (inactive) | 1.75% (inactive) | 89.6% | 91.4% | -1.82% (inactive) | -4.29% (inactive)
CCCC(=O)Nc1nnc(Sc2ccc(N(C)C)cc2)s1 | 100% | 90% (inactive) | 100% (inactive) | 80.3% (inactive) | 101% (inactive) | 15.3% (inactive) | 85.4% | 101% | -5.2% (inactive) | -8.73% (inactive)
Cc1ccc2[nH]cc(C(=O)CN3CCC4(CC3)OCCO4)c2c1 | 106% | 90% (inactive) | 106% (inactive) | 104% (inactive) | 92.2% (inactive) | 1.75% (inactive) | 90.5% | 92.2% | -4.13% (inactive) | -1.48% (inactive)
C=C(C)Cn1c(SCC)nc2ccccc2c1=O | 93% | 97.5% (inactive) | 93% (inactive) | 104% (inactive) | 85.6% (inactive) | -3% (inactive) | 88.6% | 85.6% | -5.39% (inactive) | -3.27% (inactive)
Cc1ccc(NC(=O)c2cc(S(=O)(=O)N3CCC4(CC3)OCCO4)ccc2F)cc1 | 101% | 143% (inactive) | 101% (inactive) | 90.7% (inactive) | 99.3% (inactive) | 2.58% (inactive) | 96.7% | 99.3% | 1.97% (inactive) | -11% (inactive)
C=CCOc1nc(N2CCCC2)nc(N2CCCC2)n1 | 89% | 91% (inactive) | 89% (inactive) | 83.1% (inactive) | 92.7% (inactive) | 11.6% (inactive) | 81.1% | 92.7% | -3.55% (inactive) | -2% (inactive)
Cc1noc(C)c1S(=O)(=O)N1CCC(C(=O)Nc2ccccn2)CC1 | 98% | 81% (inactive) | 98% (inactive) | 105% (inactive) | 89.5% (inactive) | 6.2% (inactive) | 83.3% | 89.5% | -2.11% (inactive) | 0.48% (inactive)
FC(F)(F)c1nnc2ccc(NCn3nnc4ccccc43)nn12 | 102% | 89.5% (inactive) | 102% (inactive) | 83.1% (inactive) | 92.9% (inactive) | 4.94% (inactive) | 88% | 92.9% | -4.61% (inactive) | -1.75% (inactive)
CCN(CC)C(=O)CSc1nnc([C@@H](N)Cc2ccccc2)o1 | 82% | 106% (inactive) | 82% (inactive) | 98.5% (inactive) | 98.2% (inactive) | 3.4% (inactive) | 94.8% | 98.2% | -1.87% (inactive) | 35.4% (active)
O=C(CCCC(=O)OCC(=O)NC1CCCC1)Nc1ccccn1 | 95.5% | 88% (inactive) | 95.5% (inactive) | 98.1% (inactive) | 96.9% (inactive) | -6.12% (inactive) | 103% | 96.9% | -6.8% (inactive) | 3.28% (inactive)
COc1ccc(NC(=O)CC2Oc3ccccc3NC2=O)cc1 (stereo not given) | 87.5% | 90% (inactive) | 87.5% (inactive) | 96.2% (inactive) | 97.6% (inactive) | 0.535% (inactive) | 97.1% | 97.6% | 0.27% (inactive) | -4.75% (inactive)
COC(=O)c1nn(-c2ccc(-c3ccccc3)cc2)cc1O | 94% | 97% (inactive) | 94% (inactive) | 92.6% (inactive) | 89.2% (inactive) | 4.12% (inactive) | 85.1% | 89.2% | -4.27% (inactive) | -8.06% (inactive)
COc1ccc(C(=O)NCCCCCC(=O)O)cc1OC | 125% | 99% (inactive) | 125% (inactive) | 90.5% (inactive) | 92.2% (inactive) | -8.78% (inactive) | 101% | 92.2% | -7.24% (inactive) | -3.33% (inactive)
O=C(CN1C(=O)CSC1=O)Nc1ccc(N2CCOCC2)cc1 | 96.5% | 122% (inactive) | 96.5% (inactive) | 88.1% (inactive) | 101% (inactive) | 5.88% (inactive) | 94.7% | 101% | 1.07% (inactive) | 16.4% (inactive)
Cc1ccc(Cn2nnc3c(=O)[nH]c(C4CCN(C(=O)c5cccs5)CC4)nc32)cc1 | 90.5% | 84% (inactive) | 90.5% (inactive) | 73.4% (inactive) | 86% (inactive) | 2.21% (inactive) | 83.8% | 86% | -3.73% (inactive) | -1.94% (inactive)
CC(C)OC(=O)CSc1nnc(-c2ccco2)n1N | 99.5% | 112% (inactive) | 99.5% (inactive) | 90.4% (inactive) | 107% (inactive) | 14% (inactive) | 93.2% | 107% | -5% (inactive) | -5.33% (inactive)
COCCn1nnnc1C(C(C)C)N1CCN(C(=O)c2ccco2)CC1 (stereo not given) | 92.5% | 112% (inactive) | 92.5% (inactive) | 99.2% (inactive) | 96.7% (inactive) | -1.47% (inactive) | 98.2% | 96.7% | 3.77% (inactive) | 15.6% (inactive)
